According to ChEMBL document CHEMBL3272272, “Photoaffinity labeling of the angiotensin II receptor. 1. Synthesis and biological activities of the labeling peptides” (J Med Chem, 1978):
Non-standard residues stand in square brackets, D forms with d. Residues, ends and D or L forms follow the SMILES beside them. Phe(4-NO2) = N[C@@H](Cc1ccc([N+](=O)[O-])cc1)C(=O)O; Phe(3,5-I2,4-NH2) = Nc1c(I)cc(C[C@H](N)C(=O)O)cc1I; Phe(4-N3) = [N-]=[N+]=Nc1ccc(C[C@H](N)C(=O)O)cc1; Phe(4-N2+) = N#[N+]c1ccc(C[C@H](N)C(=O)O)cc1; Phe(4-NH2) = Nc1ccc(C[C@H](N)C(=O)O)cc1; Sar = CNCC(=O)O

Tests used:
[1] = Antagonist activity at rabbit angiotensin […] receptor in aorta strips under exclusion of long wavelength UV light; type: tissue-based; conditions: Oryctolagus cuniculus, read-out: pA2 (converted)
[2] = species on record: Oryctolagus cuniculus; test: Relative binding affinity at rabbit angiotensin […] receptor in aorta strips under exclusion of long wavelength UV light relative to control; type: tissue-based
[3] = species on record: Oryctolagus cuniculus; test: Agonist activity at rabbit angiotensin […] receptor in aorta strips assessed as peptide concentration required to produce 50% maximal response under exclusion of long wavelength UV light
Method in brief: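 Rabbit aorta contractile bioassay. […]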

[4] = species on record: Oryctolagus cuniculus; test: Intrinsic activity at rabbit angiotensin […] receptor in aorta strips under exclusion of long wavelength UV light; type: tissue-based
Method in brief: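 Intrinsic activity (αE) was determined with the rabbit aorta bioassay.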

CNCC(=O)N[C@@H](CCCNC(=N)N)C(=O)N[C@H](C(=O)N[C@@H](Cc1ccc(O)cc1)C(=O)N[C@H](C(=O)N[C@@H](Cc1cnc[nH]1)C(=O)N1CCC[C@H]1C(=O)N[C@@H](Cc1ccc([N+](=O)[O-])cc1)C(=O)O)C(C)C)C(C)C
Kb [1]: 0.372 nM
RBA [2]: 69%
pD2 [3]: 9.07
Intrinsic activity [4]: 0.46

CNCC(=O)N[C@@H](CCCNC(=N)N)C(=O)N[C@H](C(=O)N[C@@H](Cc1ccc(O)cc1)C(=O)N[C@H](C(=O)N[C@@H](Cc1cnc[nH]1)C(=O)N1CCC[C@H]1C(=O)N[C@@H](Cc1cc(I)c(N)c(I)c1)C(=O)O)C(C)C)C(C)C
Kb [1]: 0.501 nM
RBA [2]: 118%
Intrinsic activity [4]: 0

CNCC(=O)N[C@@H](CCCNC(=N)N)C(=O)N[C@H](C(=O)N[C@@H](Cc1ccc(O)cc1)C(=O)N[C@H](C(=O)N[C@@H](Cc1cnc[nH]1)C(=O)N1CCC[C@H]1C(=O)N[C@@H](Cc1ccc(N)cc1)C(=O)O)C(C)C)C(C)C
RBA [2]: 37%
pD2 [3]: 8.8
Intrinsic activity [4]: 1

CNCC(=O)N[C@@H](CCCNC(=N)N)C(=O)N[C@H](C(=O)N[C@@H](Cc1ccc(O)cc1)C(=O)N[C@H](C(=O)N[C@@H](Cc1cnc[nH]1)C(=O)N1CCC[C@H]1C(=O)N[C@@H](Cc1ccc(N=[N+]=[N-])cc1)C(=O)O)C(C)C)C(C)C
RBA [2]: 31%
pD2 [3]: 8.72
Intrinsic activity [4]: 1

CNCC(=O)N[C@@H](CCCNC(=N)N)C(=O)N[C@H](C(=O)N[C@@H](Cc1ccc(O)cc1)C(=O)N[C@H](C(=O)N[C@@H](Cc1cnc[nH]1)C(=O)N1CCC[C@H]1C(=O)N[C@@H](Cc1ccc([N+]#N)cc1)C(=O)O)C(C)C)C(C)C
RBA [2]: 13%
pD2 [3]: 8.33
Intrinsic activity [4]: 1

CNCC(=O)N[C@@H](CCCNC(=N)N)C(=O)N[C@H](C(=O)N[C@@H](Cc1ccc(O)cc1)C(=O)N[C@H](C(=O)N[C@@H](Cc1cnc[nH]1)C(=O)N1CCC[C@H]1C(=O)N[C@@H](Cc1ccccc1)C(=O)O)C(C)C)C(C)C (H-[Sar]RVYVHPF-OH)
pD2 [3]: 9.23
Intrinsic activity [4]: 1

CNCC(=O)N[C@@H](CCCNC(=N)N)C(=O)N[C@H](C(=O)N[C@@H](Cc1cc(I)c(N)c(I)c1)C(=O)N[C@H](C(=O)N[C@@H](Cc1cnc[nH]1)C(=O)N1CCC[C@H]1C(=O)N[C@@H](Cc1ccccc1)C(=O)O)C(C)C)C(C)C (H-[Sar]RV[Phe(3,5-I2,4-NH2)]VHPF-OH)
RBA [2]: 2.7%
pD2 [3]: 7.68
Intrinsic activity [4]: 1

CNCC(=O)N[C@@H](CCCNC(=N)N)C(=O)N[C@H](C(=O)N[C@@H](Cc1ccc([N+]#N)cc1)C(=O)N[C@H](C(=O)N[C@@H](Cc1cnc[nH]1)C(=O)N1CCC[C@H]1C(=O)N[C@@H](Cc1ccccc1)C(=O)O)C(C)C)C(C)C (H-[Sar]RV[Phe(4-N2+)]VHPF-OH)
RBA [2]: 0.66%
pD2 [3]: 7.05
Intrinsic activity [4]: 1

CNCC(=O)N[C@@H](CCCNC(=N)N)C(=O)N[C@H](C(=O)N[C@@H](Cc1ccc([N+]#N)cc1)C(=O)N[C@H](C(=O)N[C@@H](Cc1cnc[nH]1)C(=O)N1CCC[C@H]1C(=O)N[C@@H](Cc1ccc([N+]#N)cc1)C(=O)O)C(C)C)C(C)C (H-[Sar]RV[Phe(4-N2+)]VHP[Phe(4-N2+)]-OH)
RBA [2]: 1.3%
pD2 [3]: 7.36
Intrinsic activity [4]: 1

CNCC(=O)N[C@@H](CCCNC(=N)N)C(=O)N[C@H](C(=O)N[C@@H](Cc1ccc(N=[N+]=[N-])cc1)C(=O)N[C@H](C(=O)N[C@@H](Cc1cnc[nH]1)C(=O)N1CCC[C@H]1C(=O)N[C@@H](Cc1ccccc1)C(=O)O)C(C)C)C(C)C (H-[Sar]RV[Phe(4-N3)]VHPF-OH)
RBA [2]: 0.26%
pD2 [3]: 6.65
Intrinsic activity [4]: 0.75

CNCC(=O)N[C@@H](CCCNC(=N)N)C(=O)N[C@H](C(=O)N[C@@H](Cc1ccc(N=[N+]=[N-])cc1)C(=O)N[C@H](C(=O)N[C@@H](Cc1cnc[nH]1)C(=O)N1CCC[C@H]1C(=O)N[C@@H](Cc1ccc(N=[N+]=[N-])cc1)C(=O)O)C(C)C)C(C)C (H-[Sar]RV[Phe(4-N3)]VHP[Phe(4-N3)]-OH)
RBA [2]: 0.07%
pD2 [3]: 6.12
Intrinsic activity [4]: 0.8

CNCC(=O)N[C@@H](CCCNC(=N)N)C(=O)N[C@H](C(=O)N[C@@H](Cc1ccc(N)cc1)C(=O)N[C@H](C(=O)N[C@@H](Cc1cnc[nH]1)C(=O)N1CCC[C@H]1C(=O)N[C@@H](Cc1ccccc1)C(=O)O)C(C)C)C(C)C (H-[Sar]RV[Phe(4-NH2)]VHPF-OH)
RBA [2]: 15%
pD2 [3]: 8.41
Intrinsic activity [4]: 1

CNCC(=O)N[C@@H](CCCNC(=N)N)C(=O)N[C@H](C(=O)N[C@@H](Cc1ccc(N)cc1)C(=O)N[C@H](C(=O)N[C@@H](Cc1cnc[nH]1)C(=O)N1CCC[C@H]1C(=O)N[C@@H](Cc1ccc(N)cc1)C(=O)O)C(C)C)C(C)C (H-[Sar]RV[Phe(4-NH2)]VHP[Phe(4-NH2)]-OH)
RBA [2]: 8.7%
pD2 [3]: 8.17
Intrinsic activity [4]: 1

CNCC(=O)N[C@@H](CCCNC(=N)N)C(=O)N[C@H](C(=O)N[C@@H](Cc1ccc([N+](=O)[O-])cc1)C(=O)N[C@H](C(=O)N[C@@H](Cc1cnc[nH]1)C(=O)N1CCC[C@H]1C(=O)N[C@@H](Cc1ccccc1)C(=O)O)C(C)C)C(C)C (H-[Sar]RV[Phe(4-NO2)]VHPF-OH)
RBA [2]: 0%
Intrinsic activity [4]: 0

CNCC(=O)N[C@@H](CCCNC(=N)N)C(=O)N[C@H](C(=O)N[C@@H](Cc1ccc([N+](=O)[O-])cc1)C(=O)N[C@H](C(=O)N[C@@H](Cc1cnc[nH]1)C(=O)N1CCC[C@H]1C(=O)N[C@@H](Cc1ccc([N+](=O)[O-])cc1)C(=O)O)C(C)C)C(C)C (H-[Sar]RV[Phe(4-NO2)]VHP[Phe(4-NO2)]-OH)
Kb [1]: 759 nM
RBA [2]: 0.06%
pD2 [3]: 6.02
Intrinsic activity [4]: 0.5
